Data reported in ChEMBL document CHEMBL5338796, “Discovery of a Selective and Orally Bioavailable FGFR2 Degrader for Treating Gastric Cancer” (J Med Chem, 2023).
Active and inactive are the calls of the source. The rule behind the calls is not given here.

What was measured:
[1] = target: Fibroblast growth factor receptor (Homo sapiens) (UniProt P22607+P11362+P22455+P21802); test: Induction of FGFR degradation in human KATO III stomach cancer cell line assessed as reduction in PLCgamma phosphorylation at 50 nM measured for 6 hrs; type: cell-based
Chain of Fibroblast growth factor receptor (Homo sapiens) (P11362 whole entry, looked up): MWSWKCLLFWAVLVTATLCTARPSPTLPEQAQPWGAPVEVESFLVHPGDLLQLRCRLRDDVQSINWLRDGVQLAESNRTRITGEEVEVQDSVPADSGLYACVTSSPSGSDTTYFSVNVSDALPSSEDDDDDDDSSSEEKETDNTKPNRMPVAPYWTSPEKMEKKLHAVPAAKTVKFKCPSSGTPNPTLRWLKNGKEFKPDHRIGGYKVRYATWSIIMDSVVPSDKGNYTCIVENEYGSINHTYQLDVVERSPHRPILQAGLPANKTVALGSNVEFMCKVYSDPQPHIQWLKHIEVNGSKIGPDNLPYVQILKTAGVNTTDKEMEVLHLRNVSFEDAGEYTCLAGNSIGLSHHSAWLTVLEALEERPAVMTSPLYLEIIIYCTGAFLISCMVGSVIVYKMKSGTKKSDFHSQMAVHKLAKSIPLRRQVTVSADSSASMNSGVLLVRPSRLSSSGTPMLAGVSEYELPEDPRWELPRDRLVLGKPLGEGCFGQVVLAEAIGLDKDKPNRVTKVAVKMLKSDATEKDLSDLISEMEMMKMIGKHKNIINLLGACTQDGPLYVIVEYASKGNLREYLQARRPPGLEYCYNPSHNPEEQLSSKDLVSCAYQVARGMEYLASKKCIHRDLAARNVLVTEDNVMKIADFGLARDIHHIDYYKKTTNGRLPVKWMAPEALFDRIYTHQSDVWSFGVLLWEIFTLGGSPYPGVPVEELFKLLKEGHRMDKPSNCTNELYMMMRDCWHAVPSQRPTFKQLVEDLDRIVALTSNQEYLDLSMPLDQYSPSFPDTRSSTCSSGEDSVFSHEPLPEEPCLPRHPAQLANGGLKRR
Chain of Fibroblast growth factor receptor (Homo sapiens) (P21802 whole entry, looked up): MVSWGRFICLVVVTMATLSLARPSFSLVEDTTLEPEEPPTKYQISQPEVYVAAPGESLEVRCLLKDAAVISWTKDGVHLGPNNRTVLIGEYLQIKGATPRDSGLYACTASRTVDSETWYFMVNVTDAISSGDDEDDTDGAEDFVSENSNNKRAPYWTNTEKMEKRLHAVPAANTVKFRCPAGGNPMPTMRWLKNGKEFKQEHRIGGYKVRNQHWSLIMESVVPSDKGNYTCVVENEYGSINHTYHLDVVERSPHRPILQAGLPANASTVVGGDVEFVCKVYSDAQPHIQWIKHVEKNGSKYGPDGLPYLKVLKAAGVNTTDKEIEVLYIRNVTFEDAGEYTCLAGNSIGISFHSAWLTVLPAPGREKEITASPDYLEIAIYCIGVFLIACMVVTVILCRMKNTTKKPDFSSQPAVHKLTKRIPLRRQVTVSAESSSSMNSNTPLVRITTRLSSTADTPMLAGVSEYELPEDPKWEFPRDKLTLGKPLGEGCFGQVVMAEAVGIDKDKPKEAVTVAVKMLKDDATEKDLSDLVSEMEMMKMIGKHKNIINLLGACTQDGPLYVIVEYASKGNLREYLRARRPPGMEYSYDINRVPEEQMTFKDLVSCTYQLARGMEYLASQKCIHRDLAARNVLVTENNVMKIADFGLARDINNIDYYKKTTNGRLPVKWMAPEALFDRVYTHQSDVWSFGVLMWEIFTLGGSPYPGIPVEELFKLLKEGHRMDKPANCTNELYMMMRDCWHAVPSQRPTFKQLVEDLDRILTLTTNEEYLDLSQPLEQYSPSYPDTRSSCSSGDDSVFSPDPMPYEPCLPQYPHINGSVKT
Chain of Fibroblast growth factor receptor (Homo sapiens) (P22455 whole entry, looked up): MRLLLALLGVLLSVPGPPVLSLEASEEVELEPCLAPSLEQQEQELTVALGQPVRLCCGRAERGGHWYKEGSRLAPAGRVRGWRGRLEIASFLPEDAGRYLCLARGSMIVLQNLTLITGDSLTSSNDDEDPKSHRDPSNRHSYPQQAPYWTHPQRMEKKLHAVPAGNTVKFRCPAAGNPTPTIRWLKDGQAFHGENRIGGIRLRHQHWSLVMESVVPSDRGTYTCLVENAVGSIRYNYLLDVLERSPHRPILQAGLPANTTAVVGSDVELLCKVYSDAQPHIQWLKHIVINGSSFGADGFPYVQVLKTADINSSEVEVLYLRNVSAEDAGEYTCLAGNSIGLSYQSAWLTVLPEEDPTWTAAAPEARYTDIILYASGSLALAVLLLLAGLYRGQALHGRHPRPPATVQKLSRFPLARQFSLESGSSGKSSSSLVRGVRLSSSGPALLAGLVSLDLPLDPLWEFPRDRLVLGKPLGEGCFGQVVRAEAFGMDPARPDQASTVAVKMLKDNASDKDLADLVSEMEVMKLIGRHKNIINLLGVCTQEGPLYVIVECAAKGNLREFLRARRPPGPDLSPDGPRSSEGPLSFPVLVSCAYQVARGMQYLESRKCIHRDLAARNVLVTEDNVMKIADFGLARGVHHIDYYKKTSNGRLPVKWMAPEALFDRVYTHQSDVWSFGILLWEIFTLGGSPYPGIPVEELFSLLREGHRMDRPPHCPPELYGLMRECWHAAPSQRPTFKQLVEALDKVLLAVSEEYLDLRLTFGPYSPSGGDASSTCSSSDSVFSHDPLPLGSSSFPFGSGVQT
Chain of Fibroblast growth factor receptor (Homo sapiens) (P22607 whole entry, looked up): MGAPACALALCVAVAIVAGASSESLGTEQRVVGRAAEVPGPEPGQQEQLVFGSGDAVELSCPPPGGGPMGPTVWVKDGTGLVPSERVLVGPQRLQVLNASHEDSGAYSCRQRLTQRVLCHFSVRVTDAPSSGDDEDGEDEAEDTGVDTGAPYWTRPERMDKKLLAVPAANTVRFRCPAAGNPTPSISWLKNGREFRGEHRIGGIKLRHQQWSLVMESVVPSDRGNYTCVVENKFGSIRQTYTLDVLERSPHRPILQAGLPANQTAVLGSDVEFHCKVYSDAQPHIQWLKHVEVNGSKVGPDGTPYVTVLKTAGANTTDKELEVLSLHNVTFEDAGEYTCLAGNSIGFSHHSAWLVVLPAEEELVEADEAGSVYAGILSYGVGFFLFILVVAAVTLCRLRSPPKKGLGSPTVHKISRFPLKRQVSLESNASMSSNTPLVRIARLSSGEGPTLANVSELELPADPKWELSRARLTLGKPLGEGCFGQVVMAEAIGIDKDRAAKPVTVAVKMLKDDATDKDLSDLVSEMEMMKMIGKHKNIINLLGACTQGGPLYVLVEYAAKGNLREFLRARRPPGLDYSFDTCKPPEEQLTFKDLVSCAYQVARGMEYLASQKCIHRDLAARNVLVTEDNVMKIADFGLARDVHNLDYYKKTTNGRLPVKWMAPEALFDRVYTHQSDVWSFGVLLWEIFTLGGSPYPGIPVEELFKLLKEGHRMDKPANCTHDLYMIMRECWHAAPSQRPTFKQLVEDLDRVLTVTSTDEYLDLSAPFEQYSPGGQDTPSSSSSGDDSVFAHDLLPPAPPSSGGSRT
Procedure, shortened: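 KATO III cells incubated 6 h with 50 nM compound, then stimulated with FGF1 for 10 min; pFGFR, pPLCγ1 (Tyr783) and pFRS2α immunoblotted.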

[2] = target: Fibroblast growth factor receptor 2 (Homo sapiens) (UniProt P21802); test: Induction of FGFR2 receptor internalization in human KATO III stomach cancer cell line at 100 nM measured for 6 hrs by immunofluorescence assay; type: cell-based; conditions: filed as activator
Chain of Fibroblast growth factor receptor 2 (Homo sapiens) (P21802 22-821 limits assumed): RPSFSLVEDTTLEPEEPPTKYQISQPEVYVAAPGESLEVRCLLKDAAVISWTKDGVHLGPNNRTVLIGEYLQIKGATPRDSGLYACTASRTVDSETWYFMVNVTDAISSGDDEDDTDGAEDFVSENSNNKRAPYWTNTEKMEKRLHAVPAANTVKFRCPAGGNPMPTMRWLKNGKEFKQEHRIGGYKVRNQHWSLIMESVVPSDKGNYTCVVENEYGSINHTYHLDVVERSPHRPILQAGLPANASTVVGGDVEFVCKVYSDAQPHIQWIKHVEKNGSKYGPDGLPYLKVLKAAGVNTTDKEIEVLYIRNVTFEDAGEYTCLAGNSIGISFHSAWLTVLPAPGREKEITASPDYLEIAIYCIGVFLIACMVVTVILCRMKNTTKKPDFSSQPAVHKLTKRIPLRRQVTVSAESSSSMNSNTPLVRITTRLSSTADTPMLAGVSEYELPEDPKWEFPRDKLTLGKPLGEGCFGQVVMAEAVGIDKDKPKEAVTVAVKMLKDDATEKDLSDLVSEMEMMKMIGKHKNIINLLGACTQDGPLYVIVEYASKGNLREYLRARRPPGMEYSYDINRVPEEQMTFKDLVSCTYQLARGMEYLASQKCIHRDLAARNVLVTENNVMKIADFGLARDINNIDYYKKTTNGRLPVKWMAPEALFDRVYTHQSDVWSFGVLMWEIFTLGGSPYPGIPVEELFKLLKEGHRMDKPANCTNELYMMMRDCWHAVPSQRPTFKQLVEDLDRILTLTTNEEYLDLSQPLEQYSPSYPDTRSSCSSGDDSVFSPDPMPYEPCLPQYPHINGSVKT
Procedure, shortened: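 KATO III cells treated with 100 nM for 3 or 6 h, fixed in 2% formaldehyde 2 min, blocked 5% BSA 1 h, anti-FGFR2 overnight, Alexa Fluor 488 secondary 1 h, DAPI 10 min; imaged by fluorescence microscopy.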

[3] = test system: SNU-16; test: Antitumor activity against human SNU-16 cells xenografted in BALB/c nude mouse assessed as reduction in FGFR phosphorylation in tumor at 20 mg/kg, po measured at 4 hrs; type: functional, organism-based
Procedure, shortened: (§1)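 Female BALB/c nude mice, 5 weeks old (20–22 g), s.c. right-flank SNU-16 implants, randomized by body weight into groups (n = 5) once tumours reached 50–100 mm3. Dosing 20 mg/kg/day intragastric in 0.5% CMC-Na for 15 d; vehicle controls. Tumour width and length measured every 2 days; tumours harvested 4 h after last dose and lysates immunoblotted for pFGFR, FGFR2, pPLCγ, pErk.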

[4] = target: T1, Protein cereblon/Fibroblast growth factor receptor 2 (Homo sapiens, UniProt P21802+Q96SW2); test: PROTAC activity at CRBN/FGFR2 in human KATO III stomach cancer cell line assessed as FGFR2 degradation by measuring FGFR2 expression level upto 300 nM measured for 6 hrs by Western blotting analysis; type: cell-based
T1 sequence (P21802 22-821 limits assumed): as above
T1 sequence (Q96SW2 whole entry partner): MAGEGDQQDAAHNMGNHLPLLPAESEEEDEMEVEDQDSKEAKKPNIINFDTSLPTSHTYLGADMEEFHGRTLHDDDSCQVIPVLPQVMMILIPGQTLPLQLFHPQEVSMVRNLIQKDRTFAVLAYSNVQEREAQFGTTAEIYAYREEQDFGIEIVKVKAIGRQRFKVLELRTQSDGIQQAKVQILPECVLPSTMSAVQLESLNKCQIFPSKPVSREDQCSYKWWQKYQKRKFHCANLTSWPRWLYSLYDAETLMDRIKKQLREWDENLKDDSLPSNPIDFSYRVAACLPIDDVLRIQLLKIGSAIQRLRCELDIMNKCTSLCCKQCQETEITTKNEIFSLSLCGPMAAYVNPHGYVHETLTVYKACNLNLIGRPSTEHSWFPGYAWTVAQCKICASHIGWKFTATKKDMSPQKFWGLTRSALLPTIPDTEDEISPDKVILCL
Procedure, shortened: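 KATO III cells treated 6 h across 0.5–10,000 nM (DMSO stock, final DMSO below 0.5%); FGFR2 immunoblotted, quantified as FGFR2/β-actin ratio normalized to DMSO-treated cells, three independent biological experiments; DC50 and Dmax derived from the curve.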

[5] = target: T1, Protein cereblon/Fibroblast growth factor receptor 2; test: PROTAC activity at CRBN/FGFR2 in human KATO III stomach cancer cell line assessed as FGFR2 degradation by measuring FGFR2 expression level at 100 nM measured after 12 hrs by Western blotting analysis relative to control; type: cell-based
Procedure, shortened: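 Time course in KATO III cells: FGFR2/β-actin by Western blot at successive treatment times, normalized to DMSO control.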

[6] = test system: BaF3; test: Antiproliferative activity against mouse BaF3 cells expressing Tel-FGFR1 assessed as cell growth inhibition measured after 72 hrs by celltiter-glo reagent based assay; type: functional; conditions: BaF3, 72 h
Procedure, shortened: (§2)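 Ba/F3 cells stably expressing cytoplasmic TEL-FGFR1, -2, -3 or -4 fusions were treated in 96-well format, final DMSO 0.1%, for 72 h. Viability read by CellTiter-Glo luminescence after 10 min at room temperature. Inhibition calculated from blank- and control-corrected RLU; IC50 from 4-parameter concentration–response fit.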

[7] = test system: BaF3; test: Antiproliferative activity against mouse BaF3 cells expressing Tel-FGFR4 assessed as cell growth inhibition measured after 72 hrs by celltiter-glo reagent based assay; type: functional; conditions: BaF3, 72 h; procedure, shortened: as §2
[8] = target: T1, Protein cereblon/Fibroblast growth factor receptor 2; test: PROTAC activity at CRBN/FGFR2 in human KATO III stomach cancer cell line assessed as FGFR2 degradation measured for 6 hrs in presence of bortezomib by immunoblot analysis; type: cell-based
Procedure, shortened: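 KATO III cells were pretreated with 1 μM proteasome inhibitor (MG132 or bortezomib), then exposed to degrader at 100 nM for 6 h. FGFR2 was read by immunoblot against β-actin loading, with ECL detection.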

[9] = target: T1, Protein cereblon/Fibroblast growth factor receptor 2; test: PROTAC activity at CRBN/FGFR2 in human KATO III stomach cancer cell line assessed as FGFR2 degradation measured for 6 hrs by immunoblot analysis; type: cell-based
Procedure, shortened: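 KATO III cells treated for 6 h at the stated concentrations, added from 10 mM DMSO stocks (final DMSO below 0.5%). Cells were washed with PBS and lysed in 2× loading buffer, then run on SDS-PAGE and blotted to PVDF. Anti-FGFR2 was applied overnight at 4 °C, with ECL detection. FGFR2 was expressed as FGFR2/β-actin, normalized to DMSO-treated cells, from three independent biological experiments.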

[10] = test system: SNU-16; test: Antiproliferative activity against human SNU-16 cells assessed as reduction in cell viability measured for 72 hrs by celltiter-glo reagent based assay; type: functional; conditions: SNU-16, 72 h
Procedure, shortened: (§3)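 Cancer lines KATO III, SNU16, NCI-H716, NCI-H1975, MV-4-11 and HEK293T treated 72 h; antiproliferative IC50 given as mean ± s.d. from three independent biological experiments.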

[11] = test system: MV4-11; test: Antiproliferative activity against human MV4-11 cells assessed as reduction in cell viability measured for 72 hrs by celltiter-glo reagent based assay; type: functional; conditions: MV4-11, 72 h; procedure, shortened: as §3
[12] = Antiproliferative activity against human HEK293T cells assessed as reduction in cell viability measured for 72 hrs by celltiter-glo reagent based assay; type: toxicity, HEK-293T; procedure, shortened: as §3
[13] = test system: KATO III stomach cancer cell line; test: Induction of cell cycle arrest in human KATO III stomach cancer cell line assessed as accumulation of cells at G0/G1 phase […] by flow cytometry analysis; type: functional, cell-based
Procedure, shortened: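 KATO III cells harvested with EDTA-free trypsin, fixed in cold 70% ethanol overnight at −20 °C, stained with DNA staining solution 30 min at room temperature, analysed by flow cytometry.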

[14] = Toxicity in ICR mouse assessed as change in liver weight at 20 mg/kg, po measured for 30 days; type: organism-based; conditions: in vivo, 720 h, time 30 day
Procedure, shortened: (§4)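 ICR mice (n = 6) were dosed orally at 20 mg/kg/day for 30 days, alongside vehicle-treated controls. Mortality and clinical signs were checked daily. At the end, body and organ weights were recorded. Heart, liver, spleen, lung and kidney were examined by hematoxylin and eosin staining.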

[15] = Toxicity in ICR mouse assessed as change in lung weight at 20 mg/kg, po measured for 30 days; type: organism-based; conditions: in vivo, 720 h, time 30 day; procedure, shortened: as §4
[16] = Toxicity in ICR mouse assessed as change in kidney weight at 20 mg/kg, po measured for 30 days; type: organism-based; conditions: in vivo, 720 h, time 30 day; procedure, shortened: as §4
[17] = Toxicity in ICR mouse assessed as morphological changes in heart at 20 mg/kg, po measured for 30 days by hematoxyin-eosin staining based analysis; type: organism-based; conditions: in vivo, 720 h, time 30 day; procedure, shortened: as §4
[18] = test system: SNU-16; test: Antitumor activity against human SNU-16 cells xenografted in BALB/c nude mouse assessed as tumor growth inhibition at 20 mg/kg, po administered for 15 days and measured on day 2; type: functional; conditions: SNU-16, 48 h, time 2 day, read-out: TGI; procedure, shortened: as §1
[19] = test system: SNU-16; test: Antitumor activity against human SNU-16 cells xenografted in BALB/c nude mouse assessed as reduction in ERK1/2 phosphorylation in tumor at 20 mg/kg, po measured at 4 hrs; type: functional, organism-based; procedure, shortened: as §1
[20] = Clearance in mice at 3 mg/kg, iv measured at 0.083 to 24 hrs by LC-MS/MS analysis; conditions: mouse, in vivo
[21] = AUC (0 to infinity) in mouse at 20 mg/kg, po measured at 0.25 to 24 hrs by LC-MS/MS analysis; conditions: in vivo

SMILES: COc1cc(OC)c(Cl)c(NC(=O)N(C)c2cc(Nc3ccc(N4CCN(C(=O)C5CCN(c6ccc7c(c6)C(=O)N(C6CCC(=O)NC6=O)C7=O)CC5)CC4)cc3)ncn2)c1Cl (stereo unspecified)
- Activity [1]: Active
- Activity [2]: Active
- Activity [3]: Active
- Activity [4]: inactive
- Activity [5]: 90%
- IC50 [6]: 125 nM
- IC50 [7]: > 10000 nM
- Activity [8]: inactive
- Activity [9]: inactive
- IC50 [10]: 3.7 nM
- IC50 [11]: > 10000 nM
- IC50 at 72 h [12]: > 10000 nM
- Activity [13]: Active
- Activity [14]: Non-Toxic
- Activity [15]: Non-Toxic
- Activity [16]: Non-Toxic
- Activity [17]: Non-Toxic
- inhibition in vivo at 20 mg/kg [18]: 63.1%
- Activity [19]: Active
- clearance [20]: 121 mL/min/kg
- AUC(0-inf) [21]: 387 ng·h/mL
